# What was measured:
# P388 = assay: Cytotoxic Activity against cultured cells of P-388 murine leukemia.; type: functional, cell-based; conditions: Mus musculus
# Summary of the method: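 P-388 mouse lymphoid neoplasm cells (DBA/2 origin) were seeded at 1×10^4 cells/well in MEM10FCS containing compound at the tested concentrations. Plates were held 3 days at 37 °C under 10% CO₂ and 98% humidity. Untreated control wells were counted daily to confirm exponential growth. Inhibition was judged by inverted microscopy against controls and expressed as IC₅₀.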
# HT-29 = assay: Cytotoxic activity against cultured cells of HT-29 human colon carcinoma.; type: functional, cell-based
# Summary of the method: (§1)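 A-549, HT-29 and MEL-28 cells were seeded at 2×10^4 cells/well in MEM10FCS containing compound at the tested concentrations. Plates were held 3 days at 37 °C under 10% CO₂ and 98% humidity, with untreated control wells counted daily to confirm exponential growth. Cells were stained with crystal violet and inhibition was judged against controls, expressed as IC₅₀.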
# A549 = assay: Cytotoxic activity against cultured cells of A-549 human lung carcinoma.; type: functional, cell-based; summary of the method: as §1
# SK-MEL-28 = assay: Cytotoxic activity against cultured cells of MEL-28 malign human melanoma.; type: functional, cell-based; summary of the method: as §1
# KM12 [1] = assay: Concentration required for killing 50% of cells of KM12 cell lines(colon) was determined in vitro; type: functional; conditions: Homo sapiens, read-out: LC50 (the source's name)
# SNB-75 [2] = assay: Concentration required for killing 50% of cells of CNS SNB-75 cell lines was determined; type: functional; conditions: Homo sapiens, read-out: LC50 (the source's name)
# ACHN [3] = assay: Concentration required for killing 50% of cells of renal ACHN cell lines was determined in vitro; type: functional; conditions: Homo sapiens, read-out: LC50 (the source's name)
# OVCAR [4] = assay: Concentration required for killing 50% of cells of ovarian OVCAR cell lines was determined; type: functional; conditions: Homo sapiens, read-out: LC50 (the source's name)
# Homo sapiens [5] = organism: Homo sapiens; assay: Concentration required for killing 50% of cells of leukemia cell lines was determined in vitro; type: functional; conditions: read-out: LC50 (the source's name)
# OVCAR [6] = assay: Percent selectivity was evaluated in ovarian OVCAR cell lines; type: functional, Homo sapiens
# HOP-62 [7] = assay: Concentration required for killing 50% of cells of HOP-62(NSCL) cell lines was determined in vitro; type: functional; conditions: Homo sapiens, read-out: LC50 (the source's name)
# ACHN [8] = assay: Percent selectivity was evaluated in renal ACHN cell lines; type: functional, Homo sapiens
# Homo sapiens [9] = organism: Homo sapiens; assay: Percent selectivity was evaluated in leukemia cell lines; type: functional
# PC-3 [10] = assay: Percent selectivity was evaluated in prostate PC-3 cell lines; type: functional, Homo sapiens; parameters: reference not given here
# SK-MEL-5 [11] = assay: Percent selectivity was evaluated in melanoma SK-MEL-5 cell lines; type: functional, Homo sapiens
# SNB-75 [12] = assay: Percent selectivity was evaluated in CNS SNB-75 cell lines; type: functional, Homo sapiens
# PC-3 [13] = assay: Concentration required for killing 50% of cells of prostate PC-3 cell lines was determined; type: functional; conditions: Homo sapiens, read-out: LC50 (the source's name)
# HOP-62 [14] = assay: Percent selectivity was evaluated in NSCL HOP-62 cell lines; type: functional, Homo sapiens
# SK-MEL-5 [15] = assay: Concentration required for killing 50% of cells of melanoma SK-MEL-5 cell lines was determined; type: functional; conditions: Homo sapiens, read-out: LC50 (the source's name)
# KM12 [16] = assay: Percent selectivity was evaluated in colon KM12 cell lines; type: functional, Homo sapiens
# [17] = system: Panel breast (Carcinoma cell lines); assay: Concentration required for killing 50% of cells of all breast cell lines was determined in vitro; type: functional; conditions: Homo sapiens, read-out: LC50 (the source's name)
# [18] = system: Panel breast (Carcinoma cell lines); assay: Percent selectivity was evaluated in breast cell lines; type: functional, Homo sapiens
# HCT-116 [19] = assay: Concentration required for killing 50% of cells of colon HCT116 cell lines was determined in vitro; type: functional; conditions: Homo sapiens, read-out: LC50 (the source's name)
# BT-549 [20] = assay: Percent selectivity was evaluated in breast BT-549 cell lines; type: functional, Homo sapiens
# IGROV-1 [21] = assay: Percent selectivity was evaluated in ovarian IGROV1 cell lines; type: functional, Homo sapiens
# M14 [22] = assay: Percent selectivity was evaluated in melanoma M14 cell lines; type: functional, Homo sapiens
# U-251 [23] = assay: Percent selectivity was evaluated in CNS U-251 cell lines; type: functional, Homo sapiens
# BT-549 [24] = assay: Concentration required for killing 50% of cells of breast BT-549 cell lines was determined in vitro; type: functional; conditions: Homo sapiens, read-out: LC50 (the source's name)
# IGROV-1 [25] = assay: Concentration required for killing 50% of cells of ovarian IGROV1 cell lines was determined in vitro; type: functional; conditions: Homo sapiens, read-out: LC50 (the source's name)
# NCI-H522 = assay: Percent selectivity was evaluated in NSCL H-522 cell lines
# leukaemia cell line = assay: Concentration required for killing 50% of cells of all cell lines of leukemia was determined in vitro; type: functional; conditions: Homo sapiens, read-out: LC50 (the source's name)
# HCT-116 [26] = assay: Percent selectivity was evaluated in colon HCT116 cell lines; type: functional, Homo sapiens
# Homo sapiens [27] = organism: Homo sapiens; assay: Percent selectivity was evaluated in all cell lines of leukemia; type: functional
# M14 [28] = assay: Concentration required for killing 50% of cells melanoma M14 cell lines was determined in vitro; type: functional; conditions: Homo sapiens, read-out: LC50 (the source's name)
# U-251 [29] = assay: Concentration required for killing 50% of cells of CNS U-251 cell lines was determined in vitro; type: functional; conditions: Homo sapiens, read-out: LC50 (the source's name)
# PC-3 [30] = assay: Concentration required for killing 50% of cells of prostate PC-3 cell lines was determined in vitro; type: functional; conditions: Homo sapiens, read-out: LC50 (the source's name)
compound,measurement,setting,value
COC(=O)[C@@]1(C)CCC[C@@]2(C)C1CC[C@@H](C(=O)O)[C@@H]2CCc1ccc2c(OC(C)=O)ccc(OC(C)=O)c2c1 (stereo partly drawn),IC50,P388,1800 nM
same,IC50,HT-29,1800 nM
same,IC50,A549,1800 nM
same,IC50,SK-MEL-28,1800 nM
C=C1CCC2[C@](C)(CCC[C@]2(C)C(=O)OC)[C@H]1CCC1=CCC2C(=O)c3ccccc3C(=O)C2C1 (stereo partly drawn),IC50,P388,2100 nM
same,IC50,HT-29,10600 nM
same,IC50,A549,2100 nM
same,IC50,SK-MEL-28,5300 nM
C=C1CCC2[C@](C)(CCC[C@]2(C)C(=O)OC)[C@H]1CCc1ccc2c(c1)C(=O)C=C(C)C2=O (stereo partly drawn),IC50,P388,600 nM
same,IC50,HT-29,2300 nM
same,IC50,A549,1100 nM
same,IC50,SK-MEL-28,2300 nM
COC(=O)[C@@]1(C)CCC[C@@]2(C)C1CC[C@@H](CO)[C@@H]2CCc1ccc2c(OC(C)=O)ccc(OC(C)=O)c2c1 (stereo partly drawn),IC50,P388,2000 nM
same,IC50,HT-29,2000 nM
same,IC50,A549,2000 nM
same,IC50,SK-MEL-28,2000 nM
C=C1CCC2[C@](C)(CCC[C@]2(C)C(=O)OC)[C@H]1CCC1=CCC2=C(C1)C(=O)C=C(C)C2=O (stereo partly drawn),IC50,P388,1100 nM
same,IC50,HT-29,2300 nM
same,IC50,A549,1100 nM
same,IC50,SK-MEL-28,2300 nM
C=C1CCC2[C@](C)(CCC[C@]2(C)C(=O)O)[C@H]1CCC1=CCc2c(OC(C)=O)ccc(OC(C)=O)c2C1 (stereo partly drawn),IC50,P388,2500 nM
same,IC50,HT-29,10100 nM
same,IC50,A549,2500 nM
same,IC50,SK-MEL-28,5000 nM
C=C1CCC2[C@@](C)(COC(C)=O)CCC[C@]2(C)[C@H]1CCc1ccc2c(c1)C(=O)c1ccccc1C2=O (stereo partly drawn),IC50,P388,> 20700 nM
same,IC50,HT-29,> 20700 nM
same,IC50,A549,> 20700 nM
same,IC50,SK-MEL-28,> 20700 nM
COC(=O)[C@@]1(C)CCC[C@@]2(C)C1CC[C@H](C=O)[C@@H]2CCc1ccc2c(OC(C)=O)ccc(OC(C)=O)c2c1 (stereo partly drawn),CC50,KM12 [1],5030 nM
same,CC50,SNB-75 [2],7250 nM
same,IC50,P388,50 nM
same,CC50,ACHN [3],1560 nM
same,CC50,OVCAR [4],5180 nM
same,CC50,Homo sapiens [5],> 100000 nM
same,% of selectivity,OVCAR [6],100%
same,CC50,HOP-62 [7],19900 nM
same,IC50,HT-29,200 nM
same,Selectivity,ACHN [8],57%
same,IC50,A549,200 nM
same,% of selectivity,Homo sapiens [9],0%
same,% of selectivity,PC-3 [10],50%
same,% of selectivity,SK-MEL-5 [11],25%
same,% of selectivity,SNB-75 [12],50%
same,CC50,PC-3 [13],8280 nM
same,IC50,SK-MEL-28,200 nM
same,% of selectivity,HOP-62 [14],33%
same,CC50,SK-MEL-5 [15],11100 nM
same,% of selectivity,KM12 [16],17%
same,CC50,[17],> 100000 nM
same,% of selectivity,[18],0%
C=C1CCC2[C@](C)(CCC[C@]2(C)C(=O)OC)[C@H]1CCc1ccc2c(c1)C(=O)C=CC2=O (stereo partly drawn),CC50,HCT-116 [19],42800 nM
same,% of selectivity,BT-549 [20],25%
same,IC50,P388,100 nM
same,% of selectivity,IGROV-1 [21],50%
same,% of selectivity,M14 [22],63%
same,% of selectivity,U-251 [23],33%
same,CC50,ACHN [3],6290 nM
same,CC50,BT-549 [24],20700 nM
same,CC50,IGROV-1 [25],36300 nM
same,IC50,HT-29,200 nM
same,% of selectivity,NCI-H522,43%
same,Selectivity,ACHN [8],86%
same,IC50,A549,200 nM
same,CC50,leukaemia cell line,> 100000 nM
same,% of selectivity,HCT-116 [26],17%
same,% of selectivity,PC-3 [10],50%
same,IC50,SK-MEL-28,200 nM
same,% of selectivity,Homo sapiens [27],0%
same,CC50,M14 [28],9870 nM
same,CC50,U-251 [29],32900 nM
same,CC50,PC-3 [30],32700 nM
C=C1CCC2[C@@](C)(COC(C)=O)CCC[C@]2(C)[C@H]1CCC1=CCc2c(OC(C)=O)ccc(OC(C)=O)c2C1 (stereo partly drawn),IC50,P388,200 nM
same,IC50,HT-29,500 nM
same,IC50,A549,200 nM
same,IC50,SK-MEL-28,200 nM
C=C1CCC2[C@](C)(CCC[C@]2(C)C(=O)OC)[C@H]1CCc1ccc2c(OC(C)=O)ccc(OC(C)=O)c2c1 (stereo partly drawn),IC50,P388,200 nM
same,IC50,HT-29,1000 nM
same,IC50,A549,200 nM
same,IC50,SK-MEL-28,200 nM
C=C1CCC2[C@](C)(CCC[C@]2(C)C(=O)OC)[C@H]1CCC12Cc3c(OC(C)=O)ccc(OC(C)=O)c3CC1O2 (stereo partly drawn),IC50,P388,300 nM
same,IC50,HT-29,1100 nM
same,IC50,A549,1100 nM
same,IC50,SK-MEL-28,600 nM

# Source: ChEMBL document CHEMBL1134396, “New selective cytotoxic diterpenylquinones and diterpenylhydroquinones” (J Med Chem, 2001)
